Experimental data published in ChEMBL document CHEMBL3621139, “NO-Donor Dihydroartemisinin Derivatives as Multitarget Agents for the Treatment of Cerebral Malaria” (J Med Chem, 2015).
The source made the active and inactive calls.

Tests used:
Plasmodium berghei [1] = test: Antiplasmodial activity against Plasmodium berghei ANKA early trophozoite stage by parasite LDH assay; type: functional, organism-based
Plasmodium berghei [2] = test: Antiplasmodial activity against Plasmodium berghei ANKA infected in C57BL/6 mouse assessed as reduction in paresitemia at 1.4 umol, ip qd for 5 days measured after 5 days by giemsa staining based microscpic analysis; type: functional, organism-based
In short: (§1)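 C57BL/6 mice infected with P. berghei ANKA and treated from day 5 of infection at 5–15% parasitemia, before neurological signs. Dosing 1.4 μmol ip once daily for 5 days; parasitemia checked every 24 h. Value given as % of pre-treatment parasitemia (set as 100%), read 24 h after the first dose or 24 h after the fifth.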

Aorta [3] = test: Vasodilatory activity in Wistar rat endothelium-denuded thoracic aorta assessed as reduction in phenylephrine-induced contraction in presence 1 uM sGC inhibitor ODQ; type: functional, tissue-based
In short: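 Denuded aortic strips equilibrated 120 min, with ODQ 1 μM added to the bath 5 min before L-phenylephrine (1 μM) contraction. Cumulative vasodilator concentrations then added. EC50 is the mean ± SEM of at least three experiments, in a separate series.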

Aorta [4] = test: Vasodilatory activity in Wistar rat endothelium-denuded thoracic aorta assessed as reduction in phenylephrine-induced contraction; type: functional, tissue-based
In short: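 Endothelium-denuded aortic strips equilibrated 120 min, contracted with L-phenylephrine (1 μM), then given cumulative concentrations of vasodilator. EC50 is the mean ± SEM of at least three experiments.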

Plasmodium berghei [5] = test: Antiplasmodial activity against Plasmodium berghei ANKA infected in C57BL/6 mouse assessed as reduction in paresitemia at 1.4 umol, ip qd for 5 days measured after 24 hrs by giemsa staining based microscpic analysis; type: functional; in short: as §1
Plasmodium berghei [6] = test: Antimalarial activity against Plasmodium berghei ANKA infected in C57BL/6 mouse experimental cerebral model assessed as mouse survival rate at 25 mg/kg, ip qd for 5 days measured after 24 hrs; type: functional
In short: (§2)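 P. berghei ANKA-infected mice left to develop clinical cerebral signs, then treated once hypothermic (rectal temperature 30–36 °C); parasitemia checked but not a treatment criterion. Read-out is survival, compared by log-rank test; 24 h survival also recorded. […] only the subgroup treated above 32 °C body temperature.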

Plasmodium berghei [7] = test: Antimalarial activity against Plasmodium berghei ANKA infected in C57BL/6 mouse experimental cerebral model with body temperature >32 deg C assessed as mouse survival rate at 25 mg/kg, ip qd for 5 days; type: functional; in short: as §2
Plasmodium berghei [8] = test: Antimalarial activity against Plasmodium berghei ANKA infected in C57BL/6 mouse experimental cerebral model assessed as mouse survival rate at 25 mg/kg, ip qd for 5 days; type: functional; in short: as §2
Plasmodium berghei [9] = test: Antimalarial activity against Plasmodium berghei ANKA infected in C57BL/6 mouse experimental cerebral model assessed as mouse survival rate at 57 mg/kg, ip qd for 5 days; type: functional; in short: as §2
Plasmodium berghei [10] = test: Antimalarial activity against Plasmodium berghei ANKA infected in C57BL/6 mouse experimental cerebral model assessed as mouse survival rate at 57 mg/kg, ip qd for 5 days measured after 24 hrs; type: functional; in short: as §2
Plasmodium berghei [11] = test: Antimalarial activity against Plasmodium berghei ANKA infected in C57BL/6 mouse experimental cerebral model with body temperature >32 deg C assessed as mouse survival rate at 57 mg/kg, ip qd for 5 days; type: functional; in short: as §2

| Compound | IC50 (Plasmodium berghei [1]) [nM] | Activity (Plasmodium berghei [2]) | EC50 (Aorta [3]) [nM] | EC50 (Aorta [4]) [nM] | inhibition (INH) (Plasmodium berghei [5]) [%] | Activity (Plasmodium berghei [6]) [%] | Activity (Plasmodium berghei [7]) [%] | Activity (Plasmodium berghei [8]) [%] | Activity (Plasmodium berghei [9]) [%] | Activity (Plasmodium berghei [10]) [%] | Activity (Plasmodium berghei [11]) [%] | Activity (Aorta [4]) |
| --- | --- | --- | --- | --- | --- | --- | --- | --- | --- | --- | --- | --- |
| C[C@H]1[C@@H](OCCN(C)Cc2no[n+]([O-])c2C#N)O[C@@H]2O[C@@]3(C)CC[C@H]4[C@H](C)CC[C@@H]1[C@@]24OO3 | 18 | Active | 250 | 23 | 85 |  |  |  |  |  |  |  |
| C[C@H]1[C@H](OC(=O)CCC(=O)O)O[C@@H]2O[C@@]3(C)CC[C@H]4[C@H](C)CC[C@@H]1[C@@]24OO3 [SODIUM ARESUNATE] | 16 |  |  |  |  |  |  |  |  |  |  |  |
| C[C@H]1[C@@H](OCCN(C)Cc2no[n+]([O-])c2S(=O)(=O)c2ccccc2)O[C@@H]2O[C@@]3(C)CC[C@H]4[C@H](C)CC[C@@H]1[C@@]24OO3 | 14 | Active | 30000 | 410 | 95 |  |  |  |  |  |  |  |
| C[C@H]1[C@@H](OC(=O)CCC(=O)OCO/N=[N+](\[O-])N2CCCC2)O[C@@H]2O[C@@]3(C)CC[C@H]4[C@H](C)CC[C@@H]1[C@@]24OO3 | 15 | Active | 140 | 3.6 | 95 |  |  |  |  |  |  |  |
| CO[C@H]1O[C@@H]2O[C@@]3(C)CC[C@H]4[C@H](C)CC[C@@H]([C@H]1C)[C@@]24OO3 [ARTEMETHER] | 3 |  |  |  |  | 48 | 33.3 | 27.5 |  |  |  |  |
| C[C@H]1[C@@H](OCCN(C)Cc2no[n+]([O-])c2C(N)=O)O[C@@H]2O[C@@]3(C)CC[C@H]4[C@H](C)CC[C@@H]1[C@@]24OO3 | 16 | Active | 12000 | 1400 | 95 |  |  |  | 51.6 | 77 | 63.6 | Dose-dependent effect |
